Measurements published in ChEMBL document CHEMBL1671756, “In vitro and in vivo antifungal susceptibilities of the Mucoralean fungus Cunninghamella” (2010).
Converted amounts (≈) assume the structure as drawn. The source made the active and inactive calls. No cut-off for these calls is given here.

Key:
[1] = system: Cunninghamella bertholletiae; assay: Antifungal activity against Cunninghamella bertholletiae UTHSC 05-2275 after 24 hrs by broth microdilution method; format: functional; settings: UTHSC 05-2275, 24 h
Outline: (§1)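 CLSI broth microdilution for filamentous fungi. Isolates were stored at −80°C and subcultured on potato dextrose agar at 35°C. MICs were read after 24 h. […] The QC strain was Paecilomyces variotii ATCC 36257.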

[2] = system: Cunninghamella bertholletiae; assay: Antifungal activity against Cunninghamella bertholletiae FMR-9598 after 24 hrs by broth microdilution method; format: functional; settings: FMR-9598, 24 h; outline: as §1
[3] = system: Cunninghamella bertholletiae; assay: Antifungal activity against Cunninghamella bertholletiae UTHSC 04-2581 after 24 hrs by broth microdilution method; format: functional; settings: UTHSC 04-2581, 24 h; outline: as §1
[4] = system: Cunninghamella bertholletiae; assay: Antifungal activity against Cunninghamella bertholletiae UTHSC 03-2241 after 24 hrs by broth microdilution method; format: functional; settings: UTHSC 03-2241, 24 h; outline: as §1
[5] = system: Cunninghamella bertholletiae; assay: Antifungal activity against Cunninghamella bertholletiae UTHSC 06-1945 after 24 hrs by broth microdilution method; format: functional; settings: UTHSC 06-1945, 24 h; outline: as §1
[6] = Antifungal activity against Cunninghamella echinulata UTHSC 03-3725 after 24 hrs by broth microdilution method; format: functional; outline: as §1
[7] = Antifungal activity against Cunninghamella echinulata FMR 10974 after 24 hrs by broth microdilution method; format: functional; outline: as §1
[8] = Antifungal activity against Cunninghamella echinulata FMR 10973 after 24 hrs by broth microdilution method; format: functional; outline: as §1
[9] = Antifungal activity against Cunninghamella echinulata UTHSC 01-2298 after 24 hrs by broth microdilution method; format: functional; outline: as §1
[10] = system: Cunninghamella bertholletiae; assay: Antifungal activity against Cunninghamella bertholletiae UTHSC 05-2275 infected in neutropenic OF1 mouse assessed as decreased fungal load in kidney at 50 mg/kg, po bid administered 1 day post infection measured after 4 to 5 days relative to untreated control; format: functional, organism-based; set-up: dose 50 mg/kg
Outline: (§2)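 Neutropenic male OF1 mice (cyclophosphamide 200 mg/kg i.p. + 5-fluorouracil 150 mg/kg i.v., day −1) were infected i.v. with 1 × 10⁴ CFU. Ten mice per group were treated from day 1 and killed by CO₂ on day 5, or on day 4 if moribund. Half of each brain, lung and kidney was homogenized in 1 ml saline. Ten-fold dilutions were plated on PDA for 24 h at 35°C and counted as log₁₀ CFU/g.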

[11] = system: Cunninghamella bertholletiae; assay: Antifungal activity against Cunninghamella bertholletiae UTHSC 05-2275 infected in neutropenic OF1 mouse assessed as increase in mouse survival rate at 50 mg/kg, po bid administered 1 day after infection for 7 days relative to untreated control; format: functional, organism-based; set-up: dose 50 mg/kg
Outline: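 Male OF1 mice (~30 g) were made neutropenic with cyclophosphamide 200 mg/kg i.p. plus 5-fluorouracil 150 mg/kg i.v. 1 day before challenge. Challenge was 1 × 10⁴ CFU sporangiospores in 0.2 ml saline via the lateral tail vein. Mice got ceftazidime 5 mg/day s.c. on days 1–7. Dosing started 24 h post-challenge for 7 days. There were 10 mice/group, observed daily for 20 days. Kaplan-Meier analysis with log-rank test.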

[12] = system: Cunninghamella bertholletiae; assay: Antifungal activity against Cunninghamella bertholletiae UTHSC 05-2275 infected in diabetic OF1 mouse assessed as increase in mouse survival rate at 25 mg/kg, po bid administered 1 day after infection for 7 days relative to untreated control; format: functional, organism-based; set-up: dose 25 mg/kg
Outline: (§3)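 Male OF1 mice were made diabetic with streptozocin 210 mg/kg i.p. Diabetes was confirmed by blood glucose >250 mg/dl at day 10. Challenge was 1 × 10⁵ CFU in 0.2 ml saline i.v. (tail vein), with ceftazidime 5 mg/day s.c. on days 1–7. Treatment began 1 day after challenge for 7 days. There were 10 mice/group, checked daily for 20 days. Kaplan-Meier analysis with log-rank comparison.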

[13] = system: Cunninghamella bertholletiae; assay: Antifungal activity against Cunninghamella bertholletiae UTHSC 05-2275 infected in diabetic OF1 mouse assessed as increase in mouse survival rate at 50 mg/kg, po bid administered 1 day after infection for 7 days relative to untreated control; format: functional, organism-based; set-up: dose 50 mg/kg; outline: as §3
[14] = system: Cunninghamella bertholletiae; assay: Antifungal activity against Cunninghamella bertholletiae UTSCH 05-2275 infected in diabetic OF1 mouse assessed as decreased fungal load in lung at 50 mg/kg, po bid administered 1 day post infection measured after 4 to 5 days relative to untreated control; format: functional, organism-based; set-up: dose 50 mg/kg
Outline: (§4)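 Diabetic OF1 mice (streptozocin 210 mg/kg i.p.; glucose >250 mg/dl) were infected i.v. with 1 × 10⁵ CFU, with ceftazidime cover. Ten per group were treated from day 1 and killed day 5, or day 4 if moribund. Half-organ homogenates (brain, lung, kidney) in 1 ml saline were serially diluted 10-fold on PDA, incubated 24 h at 35°C, and reported as log₁₀ CFU/g tissue.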

[15] = system: Cunninghamella bertholletiae; assay: Antifungal activity against Cunninghamella bertholletiae UTSCH 05-2275 infected in diabetic OF1 mouse assessed as decreased fungal load in kidney at 50 mg/kg, po bid administered 1 day post infection measured after 4 to 5 days relative to untreated control; format: functional, organism-based; set-up: dose 50 mg/kg; outline: as §4
[16] = system: Cunninghamella bertholletiae; assay: Antifungal activity against Cunninghamella bertholletiae UTHSC 05-2275 infected in neutropenic OF1 mouse assessed as decreased fungal load in lung at 25 mg/kg, po bid administered 1 day post infection measured after 4 to 5 days relative to untreated control; format: functional, organism-based; set-up: dose 25 mg/kg; outline: as §2
[17] = system: Cunninghamella bertholletiae; assay: Antifungal activity against Cunninghamella bertholletiae UTHSC 05-2275 infected in neutropenic OF1 mouse assessed as decreased fungal load in kidney at 25 mg/kg, po bid administered 1 day post infection measured after 4 to 5 days relative to untreated control; format: functional, organism-based; set-up: dose 25 mg/kg; outline: as §2
[18] = system: Cunninghamella bertholletiae; assay: Antifungal activity against Cunninghamella bertholletiae UTHSC 05-2275 infected in neutropenic OF1 mouse assessed as decreased fungal load in lung at 50 mg/kg, po bid administered 1 day post infection measured after 4 to 5 days relative to untreated control; format: functional, organism-based; set-up: dose 50 mg/kg; outline: as §2
[19] = system: Cunninghamella bertholletiae; assay: Antifungal activity against Cunninghamella bertholletiae UTHSC 05-2275 infected in neutropenic OF1 mouse assessed as increase in mouse survival rate at 25 mg/kg, po bid administered 1 day after infection for 7 days relative to untreated control

| Compound | MIC [1] | MIC [2] | MIC [3] | MIC [4] | MIC [5] | MIC [6] | MIC [7] | MIC [8] | MIC [9] | Activity [10] | Activity [11] | Activity [12] | Activity [13] | Activity [14] | Activity [15] | Activity [16] | Activity [17] | Activity [18] | Activity [19] |
| --- | --- | --- | --- | --- | --- | --- | --- | --- | --- | --- | --- | --- | --- | --- | --- | --- | --- | --- | --- |
| CN(C/C=C/C#CC(C)(C)C)Cc1cccc2ccccc12 [TERBINAFINE] | 0.06 µg/mL (≈ 0.206 µM) | 0.06 µg/mL (≈ 0.206 µM) | 0.03 µg/mL (≈ 0.103 µM) | 0.03 µg/mL (≈ 0.103 µM) | 0.03 µg/mL (≈ 0.103 µM) | 0.03 µg/mL (≈ 0.103 µM) | 0.06 µg/mL (≈ 0.206 µM) | 0.06 µg/mL (≈ 0.206 µM) | 0.06 µg/mL (≈ 0.206 µM) |  |  |  |  |  |  |  |  |  |  |
| C[C@@H](c1nc(-c2ccc(C#N)cc2)cs1)[C@](O)(Cn1cncn1)c1ccc(F)cc1F [RAVUCONAZOLE] | > 16 µg/mL | > 16 µg/mL | > 16 µg/mL | > 16 µg/mL | > 16 µg/mL | > 16 µg/mL | > 16 µg/mL | > 16 µg/mL | > 16 µg/mL |  |  |  |  |  |  |  |  |  |  |
| C[C@@H](c1ncncc1F)[C@](O)(Cn1cncn1)c1ccc(F)cc1F [VORICONAZOLE] | 16 µg/mL (≈ 45.8 µM) | > 16 µg/mL | 16 µg/mL (≈ 45.8 µM) | 8 µg/mL (≈ 22.9 µM) | 16 µg/mL (≈ 45.8 µM) | > 16 µg/mL | > 16 µg/mL | > 16 µg/mL | > 16 µg/mL |  |  |  |  |  |  |  |  |  |  |
| CCC(C)n1ncn(-c2ccc(N3CCN(c4ccc(OCC5COC(Cn6cncn6)(c6ccc(Cl)cc6Cl)O5)cc4)CC3)cc2)c1=O (stereo not given) [ITRACONAZOLE] | 2 µg/mL (≈ 2.83 µM) | 8 µg/mL (≈ 11.3 µM) | 1 µg/mL (≈ 1.42 µM) | 1 µg/mL (≈ 1.42 µM) | 2 µg/mL (≈ 2.83 µM) | 2 µg/mL (≈ 2.83 µM) | > 16 µg/mL | > 16 µg/mL | > 16 µg/mL | inactive | Active | inactive | Active | Active | inactive | Active | inactive | Active | inactive |
| CC[C@H](C)C[C@H](C)CCCCCCCCC(=O)N[C@H]1C[C@@H](O)[C@@H](NCCN)NC(=O)[C@@H]2[C@@H](O)CCN2C(=O)[C@H]([C@H](O)CCN)NC(=O)[C@H]([C@H](O)[C@@H](O)c2ccc(O)cc2)NC(=O)[C@@H]2C[C@@H](O)CN2C(=O)[C@H]([C@@H](C)O)NC1=O [CASPOFUNGIN] | > 16 µg/mL | > 16 µg/mL | > 16 µg/mL | > 16 µg/mL | > 16 µg/mL | > 16 µg/mL | > 16 µg/mL | > 16 µg/mL | > 16 µg/mL |  |  |  |  |  |  |  |  |  |  |
